According to ChEMBL document CHEMBL3588808, “Koumine, Humantenine, and Yohimbane Alkaloids from Gelsemium elegans” (J Nat Prod, 2015):

Columns and labels:
[1] = system: RAW264.7; test: Inhibition of nitric oxide production in LPS-activated mouse RAW264.7 cells; type: functional, cell-based
Summary of the method: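 LPS-activated RAW264.7 macrophages; compounds dissolved in DMSO and diluted in medium to a range of concentrations, top concentration 25 μM; NO production read as absorbance at 570 nm on a plate reader.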

[2] = system: A549; test: Cytotoxicity against human A549 cells by MTT assay; type: functional, cell-based
[3] = system: HL-60; test: Cytotoxicity against human HL60 cells by MTT assay; type: functional, cell-based
[4] = Cytotoxicity against human BEAS2B cells by MTT assay; type: cell-based, BEAS-2B
[5] = system: SMMC-7721; test: Cytotoxicity against human SMMC7721 cells by MTT assay; type: functional, cell-based
[6] = system: SW480; test: Cytotoxicity against human SW480 cells by MTT assay; type: functional, cell-based
[7] = system: MCF7; test: Cytotoxicity against human MCF7 cells by MTT assay; type: functional, cell-based
[8] = Mus musculus, RAW264.7, read-out: IC50
[9] = Homo sapiens, A549, read-out: IC50
[10] = Homo sapiens, HL-60, read-out: IC50
[11] = Homo sapiens, BEAS-2B, read-out: IC50
[12] = Homo sapiens, SMMC-7721, read-out: IC50
[13] = Homo sapiens, SW480, read-out: IC50
[14] = Homo sapiens, MCF7, read-out: IC50

Question: For `C=C[C@]12[C@@H]3C[C@@H]4OC[C@@H]3[C@@H](C[C@]13C4=Nc1ccccc13)N(C)[C@H]2O`, which IC50 [1, 8] is on record?
Answer: Its IC50 is over 25 µM.

Question: Which IC50 [1, 8] does the source give for `COc1ccc2c(c1)N(OC)C(=O)[C@@]21C[C@@H]2NC[C@](O)(C(C)O)[C@@H]3C[C@H]1OC[C@H]23` (some centres not stated) here?
Answer: The IC50 was over 25 µM.

Question: With `C[C@H](O)[C@@]12C[N+](C)([O-])[C@@H]3C[C@]14C(=Nc1ccccc14)[C@H]1C[C@@H]2[C@@H]3CO1` (some centres not stated) as the compound, how does the IC50 [1, 8] read?
Answer: The IC50 was over 25 µM.

Question: Which IC50 [1, 8] does the source give for `CCOC(=O)CCc1cc2c3[n-]c4ccccc4c3cc[n+]2cc1C(=O)O` here?
Answer: The IC50 was over 25 µM.

Question: What does the source list for `[O-][n+]1c2c3cc4c(cn3ccc-2c2ccccc21)CCCC4`?
Answer: IC50 ([2]; a549): ND(Insoluble); IC50 ([3]; hl-60): ND(Insoluble); IC50 ([4]; beas-2b): ND(Insoluble); IC50 ([5]; smmc-7721): ND(Insoluble); IC50 ([1]; raw264.7): ND(Insoluble); IC50 ([6]; sw480): ND(Insoluble); IC50 ([7]; mcf7): ND(Insoluble)

Question: For `CC[C@@]1(O)CN[C@H]2C[C@@]3(C(=O)N(OC)c4ccccc43)[C@@H]3OC[C@H]2[C@H]1[C@@H]3O`, which IC50 [1, 8] is on record?
Answer: The IC50 was over 25 µM.

Question: With `COc1ccc2c(c1)N(OC)C(=O)[C@@]21C[C@@H]2NC=C(C=O)[C@@H]3C[C@H]1OC[C@H]23` as the compound, how does the IC50 [2, 9] read?
Answer: The IC50 was 9.3 µM.

Question: And the IC50 [3, 10]?
Answer: Its IC50 is 8.5 µM.

Question: What about the IC50 [4, 11] of the same compound?
Answer: The IC50 was over 10 µM.

Question: And the IC50 [5, 12]?
Answer: The IC50 was 7.3 µM.

Question: What about the IC50 [1, 8] of the same compound?
Answer: Its IC50 is over 25 µM.

Question: And the IC50 [6, 13]?
Answer: Its IC50 is over 10 µM.

Question: What about the IC50 [7, 14] of the same compound?
Answer: The IC50 was over 10 µM.

Question: Which IC50 [1, 8] does the source give for `C=C[C@]12[C@@H]3C[C@@H]4OC[C@@H]3[C@@H](C[C@]13C4=Nc1ccccc13)N(C)[C@@H]2O` here?
Answer: Its IC50 is over 25 µM.

Question: What does the source list for `C=C[C@@]12C=N[C@H]3C[C@]14C(=Nc1ccccc14)[C@H]1C[C@@H]2[C@@H]3CO1`?
Answer: IC50 [2, 9]: 4.9 µM; IC50 [3, 10]: 4.6 µM; IC50 [4, 11]: 8.6 µM; IC50 [5, 12]: 5.3 µM; IC50 [1, 8]: > 25 µM; IC50 [6, 13]: 7.3 µM; IC50 [7, 14]: 9.3 µM
